In ChEMBL document CHEMBL4261536, “Encapsulation of nor-β-lapachone into poly(d,l)-lactide-co-glycolide (PLGA) microcapsules: full characterization, computational details and cytotoxic activity against human cancer cell lines” (Medchemcomm, 2017):
In brackets after ≈: the same amount, converted by molar mass. Activity calls are given as the source filed them. The rule behind the calls is not given here.

Tests used:
OVCAR-8 [1] = assay: Cytotoxicity against human OVCAR8 cells assessed as decrease in cell viability after 72 hrs by MTT assay; format: functional, cell-based; settings: OVCAR-8, 72 h
Summary of the method: (§1)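 Cells grown in RPMI 1640 with 10% FBS and penicillin/streptomycin at 37°C, 5% CO2. Seeded at 0.1×10⁶ cells/well (HCT-116: 0.7×10⁵). After 24 h, drug in DMSO added at […]; controls got DMSO. Exposure 72 h, with prostate lines read at 24, 72 and 96 h. Then MTT (0.5 mg/mL) for 3 h, formazan dissolved in DMSO, A595 expressed as % of control. IC50 by nonlinear regression from three independent experiments in triplicate.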

DU-145 [2] = assay: Cytotoxicity against human DU145 cells assessed as decrease in cell viability after 72 hrs by MTT assay; format: functional, cell-based; settings: DU-145, 72 h; summary of the method: as §1
PC-3M [3] = assay: Cytotoxicity against human PC3M cells assessed as decrease in cell viability after 72 hrs by MTT assay; format: functional, cell-based; summary of the method: as §1
SF-295 [4] = assay: Cytotoxicity against human SF295 cells assessed as decrease in cell viability after 72 hrs by MTT assay; format: functional, cell-based; settings: SF-295, 72 h; summary of the method: as §1
HCT-116 [5] = assay: Cytotoxicity against human HCT116 cells assessed as decrease in cell viability after 72 hrs by MTT assay; format: functional, cell-based; settings: HCT-116, 72 h
Summary of the method: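 After 24 h, drug in DMSO added at […]; controls got DMSO. Exposure 72 h, with prostate lines read at 24, 72 and 96 h. Then MTT (0.5 mg/mL) for 3 h, formazan dissolved in DMSO, A595 expressed as % of control. IC50 by nonlinear regression from three independent experiments in triplicate.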

PC-3 [6] = assay: Cytotoxicity against human PC3 cells assessed as decrease in cell viability after 72 hrs by MTT assay; format: functional, cell-based; settings: PC-3, 72 h; summary of the method: as §1
PBMC [7] = assay: Cytotoxicity against human PBMC assessed as decrease in cell viability after 72 hrs by Alamar blue assay; format: cell-based
Summary of the method: (§2)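 PBMC isolated from healthy volunteers' blood on Ficoll. Kept in RPMI 1640 with 20% FBS; proliferation induced with 3% phytohemagglutinin. Plated at 2×10⁴ cells/well; after 24 h, test material in PBS pH 7.4 added at […], controls got PBS. Treated 72 h, with Alamar Blue added for the final 24 h. Absorbance at 570 and 600 nm as % of control. IC50 by nonlinear regression from three independent experiments in triplicate.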

SF-295 [8] = assay: Cytotoxicity against human SF295 cells assessed as decrease in cell viability using compound loaded PLGA microcapsule after 72 hrs by MTT assay; format: functional, cell-based; settings: SF-295, 72 h
Summary of the method: (§3)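 Drug-loaded PLGA microparticles suspended in PBS pH 7.4 and added at […], 24 h after seeding at 0.1×10⁶ cells/well (HCT-116: 0.7×10⁵). Medium RPMI 1640 with 10% FBS, 37°C, 5% CO2. Incubated 72 h, with DU145, PC3 and PC3M read at 24, 72 and 96 h. MTT 0.5 mg/mL for 3 h, formazan in DMSO, A595 as % of control. IC50 by nonlinear regression, three independent experiments in triplicate.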

OVCAR-8 [9] = assay: Cytotoxicity against human OVCAR8 cells assessed as decrease in cell viability using compound loaded PLGA microcapsule after 72 hrs by MTT assay; format: functional, cell-based; settings: OVCAR-8, 72 h; summary of the method: as §3
HCT-116 [10] = assay: Cytotoxicity against human HCT116 cells assessed as decrease in cell viability using compound loaded PLGA microcapsule after 72 hrs by MTT assay; format: functional, cell-based; settings: HCT-116, 72 h; summary of the method: as §3
DU-145 [11] = assay: Cytotoxicity against human DU145 cells assessed as decrease in cell viability using compound loaded PLGA microcapsule after 72 hrs by MTT assay; format: functional, cell-based; settings: DU-145, 72 h; summary of the method: as §3
PC-3M [12] = assay: Cytotoxicity against human PC3M cells assessed as decrease in cell viability using compound loaded PLGA microcapsule after 72 hrs by MTT assay; format: functional, cell-based; summary of the method: as §3
PC-3 [13] = assay: Cytotoxicity against human PC3 cells assessed as decrease in cell viability using compound loaded PLGA microcapsule after 72 hrs by MTT assay; format: functional, cell-based; settings: PC-3, 72 h; summary of the method: as §3
PBMC [14] = assay: Cytotoxicity against human PBMC assessed as decrease in cell viability using compound loaded PLGA microcapsule after 72 hrs by Alamar blue assay; format: cell-based; summary of the method: as §2
PC-3M [15] = assay: Cytotoxicity against human PC3M cells assessed as decrease in cell viability after 24 hrs by MTT assay; format: functional, cell-based; summary of the method: as §1
PC-3M [16] = assay: Cytotoxicity against human PC3M cells assessed as decrease in cell viability using compound loaded PLGA microcapsule after 24 hrs by MTT assay; format: functional, cell-based; summary of the method: as §3
PC-3M [17] = assay: Cytotoxicity against human PC3M cells assessed as decrease in cell viability after 96 hrs by MTT assay; format: functional, cell-based; summary of the method: as §1
PC-3M [18] = assay: Cytotoxicity against human PC3M cells assessed as decrease in cell viability using compound loaded PLGA microcapsule after 96 hrs by MTT assay; format: functional, cell-based; summary of the method: as §3
PC-3 [19] = assay: Cytotoxicity against human PC3 cells assessed as decrease in cell viability after 24 hrs by MTT assay; format: functional, cell-based; summary of the method: as §1
PC-3 [20] = assay: Cytotoxicity against human PC3 cells assessed as decrease in cell viability using compound loaded PLGA microcapsule after 24 hrs by MTT assay; format: functional, cell-based; summary of the method: as §3
DU-145 [21] = assay: Cytotoxicity against human DU145 cells assessed as decrease in cell viability after 24 hrs by MTT assay; format: functional, cell-based; summary of the method: as §1
DU-145 [22] = assay: Cytotoxicity against human DU145 cells assessed as decrease in cell viability using compound loaded PLGA microcapsule after 24 hrs by MTT assay; format: functional, cell-based; summary of the method: as §3
PC-3 [23] = assay: Cytotoxicity against human PC3 cells assessed as decrease in cell viability after 96 hrs by MTT assay; format: functional, cell-based; summary of the method: as §1
PC-3 [24] = assay: Cytotoxicity against human PC3 cells assessed as decrease in cell viability using compound loaded PLGA microcapsule after 96 hrs by MTT assay; format: functional, cell-based; summary of the method: as §3
DU-145 [25] = assay: Cytotoxicity against human DU145 cells assessed as decrease in cell viability after 96 hrs by MTT assay; format: functional, cell-based; summary of the method: as §1
DU-145 [26] = assay: Cytotoxicity against human DU145 cells assessed as decrease in cell viability using compound loaded PLGA microcapsule after 96 hrs by MTT assay; format: functional, cell-based; summary of the method: as §3
PC-3M [27] = assay: Induction of morphological changes in human PC3M cells at 11.2 uM after 24 to 72 hrs by hematoxylin/eosin staining-based light microscopic method; format: functional, cell-based
Summary of the method: (§4)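 PC3M cells exposed to free or PLGA-encapsulated drug, then stained with hematoxylin/eosin and examined by light microscopy (400×) after 24, 48 and 72 h.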

PC-3M [28] = assay: Induction of morphological changes in human PC3M cells at 5.4 uM using compound loaded PLGA microcapsule after 24 to 72 hrs by hematoxylin/eosin staining-based light microscopic method; format: functional, cell-based; summary of the method: as §4

## COc1cccc2c1C(=O)c1c(O)c3c(c(O)c1C2=O)C[C@@](O)(C(=O)CO)C[C@@H]3O[C@H]1C[C@H](N)[C@H](O)[C@H](C)O1 [DOXORUBICIN]
OVCAR-8 [1]
  IC50: 0.62 µM
DU-145 [2]
  IC50: 0.153 µM
PC-3M [3]
  IC50: 0.368 µM

## CC1(C)CC2=C(O1)c1ccccc1C(=O)C2=O [NOR-BETA-LAPACHONE]
SF-295 [4]
  IC50: 1.45 µM
OVCAR-8 [1]
  IC50: 2.58 µM
HCT-116 [5]
  IC50: 1.57 µM
DU-145 [2]
  IC50: 1.39 µM
PC-3M [3]
  IC50: 8.97 µM
PC-3 [6]
  IC50: 1.45 µM
PBMC [7]
  IC50: 10 µM
SF-295 [8]
  IC50: 7.4 µM
OVCAR-8 [9]
  IC50: 13.7 µM
HCT-116 [10]
  IC50: 7.48 µM
DU-145 [11]
  IC50: 2.38 µM
PC-3M [12]
  IC50: 4.59 µM
PC-3 [13]
  IC50: 1.85 µM
PBMC [14]
  IC50: 10 µM
PC-3M [15]
  IC50: 1.89 µg/mL (≈ 8.27 µM)
PC-3M [16]
  IC50: 2.44 µg/mL (≈ 10.7 µM)
PC-3M [17]
  IC50: 1.79 µg/mL (≈ 7.83 µM)
PC-3M [18]
  IC50: 1.4 µg/mL (≈ 6.14 µM)
PC-3 [19]
  Activity: Active
PC-3 [20]
  Activity: Active
DU-145 [21]
  Activity: Active
DU-145 [22]
  Activity: Active
PC-3 [23]
  Activity: Active
PC-3 [24]
  Activity: Active
DU-145 [25]
  Activity: Active
DU-145 [26]
  Activity: Active
PC-3M [27]
  Activity: Active
PC-3M [28]
  Activity: Active
